# Laboratory results as given in ChEMBL document CHEMBL5046221, “Identification of Pyrimidine-Based Lead Compounds for Understudied Kinases Implicated in Driving Neurodegeneration” (J Med Chem, 2022).
# pIC50: −log10 of the molar value.
# Key:
# [1] = Effective permeability in PBS at 7.4 incubated for 5 hrs by PAMPA analysis; assay type: ADME; settings: pH 7.4, 5 h
# How it was run: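 PAMPA: DMSO stocks were diluted in PBS pH 7.4 and placed in the donor compartment, with PBS pH 7.4 in the acceptor, for 5 h. Both compartments were quantified by CLND against a calibration curve, with background nitrogen correction. Effective permeability was calculated from donor and acceptor concentrations using measured rather than assumed solubility.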
# [2] = target: MAP/microtubule affinity-regulating kinase 3 (Homo sapiens, UniProt P27448); assay: Displacement of tracer K9 from NLuc fused MARK3 (unknown origin) expressed in HEK293 cells by NanoBRET assay; assay type: cell-based
# [3] = target: T1, MAP/microtubule affinity-regulating kinase 4 (Homo sapiens, UniProt Q96L34); assay: Displacement of tracer K5 from NLuc fused MARK4 (unknown origin) expressed in HEK293 cells by NanoBRET assay; assay type: cell-based
# T1 sequence (Q96L34 whole entry): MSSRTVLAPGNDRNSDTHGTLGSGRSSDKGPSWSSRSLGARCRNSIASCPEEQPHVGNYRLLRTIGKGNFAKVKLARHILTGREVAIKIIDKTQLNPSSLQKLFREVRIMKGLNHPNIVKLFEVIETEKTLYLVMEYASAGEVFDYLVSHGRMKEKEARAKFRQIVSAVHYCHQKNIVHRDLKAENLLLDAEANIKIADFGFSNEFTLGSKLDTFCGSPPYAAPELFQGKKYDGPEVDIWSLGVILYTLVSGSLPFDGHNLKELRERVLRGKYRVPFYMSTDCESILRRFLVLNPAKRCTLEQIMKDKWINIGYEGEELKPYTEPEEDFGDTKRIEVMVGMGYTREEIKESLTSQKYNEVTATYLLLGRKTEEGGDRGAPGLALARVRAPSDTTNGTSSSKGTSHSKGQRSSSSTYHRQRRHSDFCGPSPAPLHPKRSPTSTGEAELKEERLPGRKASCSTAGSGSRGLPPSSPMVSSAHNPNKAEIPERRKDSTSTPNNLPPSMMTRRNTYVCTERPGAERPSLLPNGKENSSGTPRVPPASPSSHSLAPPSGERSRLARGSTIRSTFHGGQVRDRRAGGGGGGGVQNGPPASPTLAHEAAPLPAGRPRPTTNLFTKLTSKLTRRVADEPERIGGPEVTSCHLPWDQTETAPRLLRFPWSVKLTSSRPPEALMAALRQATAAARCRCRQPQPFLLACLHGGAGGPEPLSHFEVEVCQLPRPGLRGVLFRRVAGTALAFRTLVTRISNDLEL
# [4] = Kinetic solubility of compound in PBS at pH 7.4 incubated for 24 hrs by chemiluminscent nitrogen detection method; assay type: physicochemical; settings: buffer, pH 7.4, 24 h
# How it was run: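 Filtrates were quantified by total chemiluminescent nitrogen determination against a calibration curve, with correction for background nitrogen from DMSO and medium.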
# [5] = target: T2, Serine/threonine-protein kinase TBK1 (Homo sapiens, UniProt Q9UHD2); assay: Displacement of tracer K5 from NLuc fused TBK1 (unknown origin) expressed in HEK293 cells by NanoBRET assay; assay type: cell-based
# T2 sequence (Q9UHD2 whole entry): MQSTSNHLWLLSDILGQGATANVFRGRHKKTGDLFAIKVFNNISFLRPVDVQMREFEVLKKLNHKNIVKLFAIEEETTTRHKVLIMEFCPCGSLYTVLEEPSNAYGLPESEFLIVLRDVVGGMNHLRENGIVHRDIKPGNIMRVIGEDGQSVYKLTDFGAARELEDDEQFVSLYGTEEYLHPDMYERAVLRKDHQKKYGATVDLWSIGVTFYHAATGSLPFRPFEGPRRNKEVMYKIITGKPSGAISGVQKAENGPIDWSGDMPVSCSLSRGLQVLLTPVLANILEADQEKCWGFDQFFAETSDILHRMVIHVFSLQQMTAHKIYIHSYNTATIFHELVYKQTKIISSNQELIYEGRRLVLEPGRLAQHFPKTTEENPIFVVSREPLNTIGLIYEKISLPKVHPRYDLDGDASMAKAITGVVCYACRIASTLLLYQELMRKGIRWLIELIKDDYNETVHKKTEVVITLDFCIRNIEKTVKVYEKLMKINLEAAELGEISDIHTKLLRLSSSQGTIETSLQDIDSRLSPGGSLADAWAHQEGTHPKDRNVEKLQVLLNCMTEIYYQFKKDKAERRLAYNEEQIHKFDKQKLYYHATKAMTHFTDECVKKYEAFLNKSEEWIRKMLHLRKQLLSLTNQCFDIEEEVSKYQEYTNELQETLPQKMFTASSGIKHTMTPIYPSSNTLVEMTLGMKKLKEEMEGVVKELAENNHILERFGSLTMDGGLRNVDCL
# How it was run: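 HEK293 cells grown in DMEM with 10% FBS at 37 °C, 5% CO2. NanoBRET assay run in dose–response per manufacturer's protocol with tracer K-5 at 0.5 μM. SEM calculated for assays run more than once.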
# [6] = target: Receptor tyrosine-protein kinase erbB-2 (Homo sapiens, UniProt P04626); assay: Inhibition of recombinant human ERBB2 (676 to 1255 residues) using poly(Glu:Tyr) as substrate incubated for 40 mins in presence of [gamma-33P-ATP] by radiometric scintillation assay
# How it was run: (§1)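 Eurofins radiometric enzymatic assay with ATP at Km for each kinase. IC50 was derived from a 9-point dose–response curve run in duplicate.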
# [7] = target: Tyrosine-protein kinase JAK2 (Homo sapiens) (UniProt O60674); assay: Inhibition of recombinant human JAK2 (808 to end residues) using KTFCGTPEYLAPEVRREPRILSEEEQEMFRDFDYIADWC as substrate at 1 uM incubated for 40 mins in presence of [gamma-33P-ATP] by radiometric scintillation assay relative to control
# How it was run: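 Eurofins radiometric kinase assay with ATP at Km for each kinase. Compound was tested at a single 1 μM concentration in duplicate, and the result is reported as percent of control.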
# [8] = target: T3, Macrophage colony-stimulating factor 1 receptor (Homo sapiens, UniProt P07333); assay: Inhibition of recombinant human FMS (538 to end residues) using KKKSPGEYVNIEFG as substrate measured after 40 mins in presence of [gamma33P]ATP by radiometric scintillation counting method
# How it was run: (§2)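 Eurofins radiometric kinase assay run at ATP equal to Km for each kinase. 9-point dose–response in duplicate gives the IC50.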
# [9] = target: T4, Non-receptor tyrosine-protein kinase TYK2 (Homo sapiens, UniProt P29597); assay: Inhibition of NanoLuc-fused TYK2 (unknown origin) expressed in HEK293 cells incubated for 2 hrs by NanoBRET assay; assay type: cell-based
# How it was run: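 Cellular NanoBRET target-engagement assays were run by Carna Biosciences to the manufacturer's protocol. Dose–response was in singlicate, with compounds tested at concentrations up to 10 μM.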
# [10] = target: T3, Macrophage colony-stimulating factor 1 receptor; assay: Inhibition of NanoLuc-fused CSF1R (unknown origin) expressed in HEK293 cells incubated for 2 hrs by NanoBRET assay; assay type: cell-based
# [11] = Inhibition of human TTBK1 (1 to 479 residues) using Casein as substrate measured after 40 mins in presence of [gamma33P]ATP by scintillation counting method; how it was run: as §2
# [12] = target: T5, Serine/threonine-protein kinase 17A (Homo sapiens, UniProt Q9UEE5); assay: Displacement of tracer K9 from NLuc fused DRAK1 (unknown origin) expressed in HEK293 cells by NanoBRET assay; assay type: cell-based
# T5 sequence (Q9UEE5 whole entry): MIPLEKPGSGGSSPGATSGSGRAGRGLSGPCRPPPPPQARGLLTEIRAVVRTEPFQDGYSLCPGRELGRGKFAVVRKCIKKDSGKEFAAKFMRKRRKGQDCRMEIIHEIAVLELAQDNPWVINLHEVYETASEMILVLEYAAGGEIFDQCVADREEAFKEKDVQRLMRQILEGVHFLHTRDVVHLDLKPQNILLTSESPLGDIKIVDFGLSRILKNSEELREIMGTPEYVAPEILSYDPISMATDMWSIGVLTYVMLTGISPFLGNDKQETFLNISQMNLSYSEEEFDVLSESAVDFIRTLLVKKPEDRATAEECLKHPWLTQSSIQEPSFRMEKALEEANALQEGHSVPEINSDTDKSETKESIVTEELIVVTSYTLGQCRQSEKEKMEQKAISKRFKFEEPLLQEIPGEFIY
# [13] = target: T4, Non-receptor tyrosine-protein kinase TYK2; assay: Inhibition of human TYK2 (875 to end residues) using GGMEDIYFEFMGGKKK as substrate measured after 40 mins in presence of [gamma33P]ATP by radiometric scintillation counting method; how it was run: as §1
# [14] = target: Death-associated protein kinase 3 (Homo sapiens, UniProt O43293); assay: Inhibition of recombinant human ZIPK (1 to 290 residues) using KKLNRTLSFAEPG as substrate measured after 40 mins in presence of [gamma33P]ATP by radiometric scintillation counting method; how it was run: as §1
# [15] = target: T6, Inhibitor of nuclear factor kappa-B kinase subunit epsilon (Homo sapiens, UniProt Q14164); assay: Inhibition of full length recombinant human IKKepsilon using casein as substrate incubated for 40 mins in presence of [gamma-33P-ATP] by radiometric scintillation assay; how it was run: as §2
# T6 sequence (Q14164 whole entry): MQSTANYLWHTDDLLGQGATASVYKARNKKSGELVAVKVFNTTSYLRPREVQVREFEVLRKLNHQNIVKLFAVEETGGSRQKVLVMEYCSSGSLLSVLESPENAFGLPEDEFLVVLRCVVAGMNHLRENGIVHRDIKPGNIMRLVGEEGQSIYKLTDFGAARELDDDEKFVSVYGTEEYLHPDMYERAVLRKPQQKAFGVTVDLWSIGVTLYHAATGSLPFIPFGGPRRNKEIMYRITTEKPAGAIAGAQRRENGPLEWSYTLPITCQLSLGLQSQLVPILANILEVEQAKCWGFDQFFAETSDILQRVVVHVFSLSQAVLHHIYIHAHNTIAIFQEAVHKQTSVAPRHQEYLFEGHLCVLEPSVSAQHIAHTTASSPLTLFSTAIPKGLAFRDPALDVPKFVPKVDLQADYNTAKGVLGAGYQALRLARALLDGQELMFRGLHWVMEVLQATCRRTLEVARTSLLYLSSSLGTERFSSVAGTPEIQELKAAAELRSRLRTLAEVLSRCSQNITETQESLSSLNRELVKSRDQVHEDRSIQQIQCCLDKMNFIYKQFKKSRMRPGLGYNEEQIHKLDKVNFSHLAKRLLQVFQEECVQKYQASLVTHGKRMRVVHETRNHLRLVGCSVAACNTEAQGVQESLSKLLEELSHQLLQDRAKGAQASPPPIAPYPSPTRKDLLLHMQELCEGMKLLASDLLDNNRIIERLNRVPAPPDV
# [16] = target: MAP kinase-interacting serine/threonine-protein kinase 2 (Homo sapiens, UniProt Q9HBH9); assay: Inhibition of full length recombinant human MKNK2 using myelin basic protein as substrate incubated for 40 mins in presence of [gamma-33P-ATP] by radiometric scintillation assay; how it was run: as §2
# MAP kinase-interacting serine/threonine-protein kinase 2, sequence (Q9HBH9 whole entry): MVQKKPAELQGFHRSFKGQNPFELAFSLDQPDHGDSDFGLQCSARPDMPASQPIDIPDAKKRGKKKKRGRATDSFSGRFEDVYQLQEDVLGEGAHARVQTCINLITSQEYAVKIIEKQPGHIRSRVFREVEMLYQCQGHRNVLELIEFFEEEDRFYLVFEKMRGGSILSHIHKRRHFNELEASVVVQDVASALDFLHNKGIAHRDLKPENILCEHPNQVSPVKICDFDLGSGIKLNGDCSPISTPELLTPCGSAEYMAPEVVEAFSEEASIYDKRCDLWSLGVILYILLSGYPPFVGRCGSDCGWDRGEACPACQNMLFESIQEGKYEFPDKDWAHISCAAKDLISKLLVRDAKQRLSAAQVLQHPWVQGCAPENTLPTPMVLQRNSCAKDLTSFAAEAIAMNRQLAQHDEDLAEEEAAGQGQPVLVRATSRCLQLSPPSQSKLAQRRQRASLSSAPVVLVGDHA
# T3 sequence (P07333 whole entry): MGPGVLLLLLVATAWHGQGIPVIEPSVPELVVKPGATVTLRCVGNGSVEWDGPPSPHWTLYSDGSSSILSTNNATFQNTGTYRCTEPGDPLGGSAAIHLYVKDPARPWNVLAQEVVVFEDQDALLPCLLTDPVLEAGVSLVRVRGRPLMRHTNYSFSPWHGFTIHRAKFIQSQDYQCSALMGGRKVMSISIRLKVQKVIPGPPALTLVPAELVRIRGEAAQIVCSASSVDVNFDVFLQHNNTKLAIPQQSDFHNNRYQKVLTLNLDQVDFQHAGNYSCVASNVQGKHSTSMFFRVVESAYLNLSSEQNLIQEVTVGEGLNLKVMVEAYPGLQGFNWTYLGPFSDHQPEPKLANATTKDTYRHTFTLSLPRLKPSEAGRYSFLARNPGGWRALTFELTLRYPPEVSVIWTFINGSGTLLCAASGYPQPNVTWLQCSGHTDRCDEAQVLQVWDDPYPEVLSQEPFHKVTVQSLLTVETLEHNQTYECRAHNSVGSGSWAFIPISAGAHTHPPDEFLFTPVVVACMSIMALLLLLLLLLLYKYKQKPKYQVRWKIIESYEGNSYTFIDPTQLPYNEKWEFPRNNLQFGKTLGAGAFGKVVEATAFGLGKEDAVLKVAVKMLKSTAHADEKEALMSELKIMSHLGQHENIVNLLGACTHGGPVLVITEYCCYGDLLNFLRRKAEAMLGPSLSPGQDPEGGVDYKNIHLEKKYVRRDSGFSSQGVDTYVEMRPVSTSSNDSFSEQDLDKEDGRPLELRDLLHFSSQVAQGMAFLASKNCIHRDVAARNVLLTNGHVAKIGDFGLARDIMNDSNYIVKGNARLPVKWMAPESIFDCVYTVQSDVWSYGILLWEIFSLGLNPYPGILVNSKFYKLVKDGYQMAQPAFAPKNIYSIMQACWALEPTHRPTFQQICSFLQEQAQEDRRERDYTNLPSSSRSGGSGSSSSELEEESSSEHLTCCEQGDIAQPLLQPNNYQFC
# MAP/microtubule affinity-regulating kinase 3, sequence (P27448 whole entry, the tested form may be a part): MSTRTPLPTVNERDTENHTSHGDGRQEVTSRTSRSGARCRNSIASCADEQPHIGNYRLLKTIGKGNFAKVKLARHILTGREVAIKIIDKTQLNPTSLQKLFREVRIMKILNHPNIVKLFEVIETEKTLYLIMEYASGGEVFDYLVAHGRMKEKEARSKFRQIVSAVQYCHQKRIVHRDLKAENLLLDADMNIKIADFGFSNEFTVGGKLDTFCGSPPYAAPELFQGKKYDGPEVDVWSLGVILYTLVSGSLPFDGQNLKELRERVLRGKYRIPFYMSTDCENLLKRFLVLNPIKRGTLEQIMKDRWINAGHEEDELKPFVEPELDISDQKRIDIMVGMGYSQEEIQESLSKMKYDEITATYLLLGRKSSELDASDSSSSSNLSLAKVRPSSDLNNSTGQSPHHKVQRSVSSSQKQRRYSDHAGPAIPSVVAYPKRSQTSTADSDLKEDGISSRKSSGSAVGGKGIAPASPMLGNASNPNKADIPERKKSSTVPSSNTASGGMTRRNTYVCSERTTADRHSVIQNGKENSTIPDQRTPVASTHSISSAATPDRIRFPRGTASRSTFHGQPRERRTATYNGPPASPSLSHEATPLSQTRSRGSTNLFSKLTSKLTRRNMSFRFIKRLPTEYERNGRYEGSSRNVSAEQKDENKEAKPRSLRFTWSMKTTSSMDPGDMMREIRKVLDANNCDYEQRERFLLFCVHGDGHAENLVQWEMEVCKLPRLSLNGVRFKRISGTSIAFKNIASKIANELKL
# T4 sequence (P29597 whole entry, the tested form may be a part): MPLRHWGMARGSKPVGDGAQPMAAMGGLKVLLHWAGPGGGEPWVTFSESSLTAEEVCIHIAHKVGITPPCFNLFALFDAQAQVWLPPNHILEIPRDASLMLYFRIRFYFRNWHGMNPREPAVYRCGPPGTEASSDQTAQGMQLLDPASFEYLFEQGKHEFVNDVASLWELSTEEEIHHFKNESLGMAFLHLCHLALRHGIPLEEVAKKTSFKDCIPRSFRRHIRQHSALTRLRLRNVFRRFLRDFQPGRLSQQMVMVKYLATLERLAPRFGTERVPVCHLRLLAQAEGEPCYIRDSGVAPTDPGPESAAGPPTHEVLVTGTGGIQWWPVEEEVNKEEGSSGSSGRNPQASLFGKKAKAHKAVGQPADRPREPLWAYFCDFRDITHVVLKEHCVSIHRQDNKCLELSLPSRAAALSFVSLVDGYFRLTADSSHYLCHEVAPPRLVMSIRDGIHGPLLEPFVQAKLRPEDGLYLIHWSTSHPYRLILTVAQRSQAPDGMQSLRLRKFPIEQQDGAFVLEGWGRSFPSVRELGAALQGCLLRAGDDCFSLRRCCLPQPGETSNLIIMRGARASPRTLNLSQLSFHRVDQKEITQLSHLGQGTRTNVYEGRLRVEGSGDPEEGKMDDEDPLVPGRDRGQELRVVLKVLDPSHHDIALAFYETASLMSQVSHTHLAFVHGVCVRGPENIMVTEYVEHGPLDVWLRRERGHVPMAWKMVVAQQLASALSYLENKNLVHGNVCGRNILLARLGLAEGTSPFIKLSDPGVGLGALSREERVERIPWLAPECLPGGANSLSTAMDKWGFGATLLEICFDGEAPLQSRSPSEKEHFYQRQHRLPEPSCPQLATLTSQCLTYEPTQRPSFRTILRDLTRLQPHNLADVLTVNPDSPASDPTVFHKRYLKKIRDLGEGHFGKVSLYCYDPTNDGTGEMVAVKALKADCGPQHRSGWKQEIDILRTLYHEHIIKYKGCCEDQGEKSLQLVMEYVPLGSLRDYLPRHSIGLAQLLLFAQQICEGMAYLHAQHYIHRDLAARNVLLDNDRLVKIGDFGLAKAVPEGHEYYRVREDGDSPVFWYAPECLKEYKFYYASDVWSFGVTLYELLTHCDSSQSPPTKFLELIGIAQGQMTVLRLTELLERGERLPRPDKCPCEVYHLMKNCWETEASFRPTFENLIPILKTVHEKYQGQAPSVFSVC
# Death-associated protein kinase 3, sequence (O43293 whole entry, the tested form may be a part): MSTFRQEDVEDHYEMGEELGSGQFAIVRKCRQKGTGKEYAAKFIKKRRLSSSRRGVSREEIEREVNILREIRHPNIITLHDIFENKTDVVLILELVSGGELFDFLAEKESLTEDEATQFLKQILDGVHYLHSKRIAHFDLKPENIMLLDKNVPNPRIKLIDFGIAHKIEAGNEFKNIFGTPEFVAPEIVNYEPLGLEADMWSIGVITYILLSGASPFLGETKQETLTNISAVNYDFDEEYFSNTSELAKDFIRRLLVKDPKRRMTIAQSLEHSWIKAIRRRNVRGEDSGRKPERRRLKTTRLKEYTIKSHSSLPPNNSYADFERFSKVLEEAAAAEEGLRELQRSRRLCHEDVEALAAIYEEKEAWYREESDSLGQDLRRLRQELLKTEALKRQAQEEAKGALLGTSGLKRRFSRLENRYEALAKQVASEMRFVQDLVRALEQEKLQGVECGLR
# Receptor tyrosine-protein kinase erbB-2, sequence (P04626 whole entry, the tested form may be a part): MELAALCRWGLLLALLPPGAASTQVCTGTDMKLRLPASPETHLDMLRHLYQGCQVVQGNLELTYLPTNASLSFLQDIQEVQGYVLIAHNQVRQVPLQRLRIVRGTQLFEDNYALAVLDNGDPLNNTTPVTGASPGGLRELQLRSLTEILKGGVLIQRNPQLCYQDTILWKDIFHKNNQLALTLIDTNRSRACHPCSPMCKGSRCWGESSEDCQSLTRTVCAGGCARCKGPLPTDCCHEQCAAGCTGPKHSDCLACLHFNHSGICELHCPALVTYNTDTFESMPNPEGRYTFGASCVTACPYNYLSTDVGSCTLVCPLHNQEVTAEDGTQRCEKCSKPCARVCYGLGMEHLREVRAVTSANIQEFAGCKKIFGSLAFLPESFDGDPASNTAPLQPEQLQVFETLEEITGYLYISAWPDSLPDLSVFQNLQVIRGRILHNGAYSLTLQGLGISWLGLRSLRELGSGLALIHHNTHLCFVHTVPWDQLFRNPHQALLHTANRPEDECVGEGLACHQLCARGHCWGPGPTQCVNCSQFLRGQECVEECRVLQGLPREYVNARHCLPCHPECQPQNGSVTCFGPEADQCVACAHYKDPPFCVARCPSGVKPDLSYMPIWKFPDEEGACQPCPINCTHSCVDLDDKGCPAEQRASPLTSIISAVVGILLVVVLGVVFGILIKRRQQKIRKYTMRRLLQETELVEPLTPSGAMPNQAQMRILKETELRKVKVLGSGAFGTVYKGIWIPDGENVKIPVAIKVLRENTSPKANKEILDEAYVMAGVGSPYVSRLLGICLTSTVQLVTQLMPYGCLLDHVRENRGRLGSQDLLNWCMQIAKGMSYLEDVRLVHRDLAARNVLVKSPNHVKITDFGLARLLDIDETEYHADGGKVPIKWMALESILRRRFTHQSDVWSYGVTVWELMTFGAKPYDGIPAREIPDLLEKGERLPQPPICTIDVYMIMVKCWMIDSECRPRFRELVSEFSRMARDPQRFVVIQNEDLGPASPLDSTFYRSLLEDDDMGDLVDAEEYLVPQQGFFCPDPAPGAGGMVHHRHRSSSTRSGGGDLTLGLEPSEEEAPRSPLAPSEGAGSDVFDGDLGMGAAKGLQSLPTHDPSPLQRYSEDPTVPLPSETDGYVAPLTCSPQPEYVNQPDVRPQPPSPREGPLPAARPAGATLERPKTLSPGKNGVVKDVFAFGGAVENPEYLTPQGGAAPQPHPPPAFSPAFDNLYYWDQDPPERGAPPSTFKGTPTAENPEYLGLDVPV
structure (smiles),measurement,setting,value
NS(=O)(=O)c1ccc(CNc2ccnc(Nc3cccc(CN4CCOCC4)c3)n2)cc1,Peff,[1],4.56 10^-7 cm/s
same,pIC50,[2],< 5.00
same,pIC50,[3],< 5.00
same,Kinetic solubility,[4],176 µM
same,pIC50,[5],< 5.00
same,pIC50,[6],< 5.00
same,% control,[7],54%
same,pIC50,[8],7.04
same,pIC50,[9],< 5.00
same,pIC50,[10],5.30
same,pIC50,[11],5.56
same,pIC50,[12],< 5.00
same,pIC50,[13],6.56
Cc1nn(CC(F)(F)F)cc1Nc1ncc(Br)c(NCc2ccc(S(N)(=O)=O)cc2)n1,Peff,[1]; BLD = below limit of detection,Bld
same,pIC50,[14],< 5.00
same,pIC50,[2],< 5.00
same,pIC50,[3],< 5.00
same,Kinetic_solubility,[4],176.9 µM
same,pIC50,[5],6.47
same,pIC50,[15],6.26
same,pIC50,[16],5.86
same,pIC50,[10],< 5.00
same,pIC50,[11],7.43
same,pIC50,[12],< 5.00
